Assay results: ChEMBL document CHEMBL1131323, “Inhibition of membrane-type 1 matrix metalloproteinase by hydroxamate inhibitors: an examination of the subsite pocket” (J Med Chem, 1998)

Legend:
[1] = molecular target: Matrix metalloproteinase-9 (Homo sapiens, UniProt P14780); test: Activity against Matrix metalloprotease-9 (MMP-9).
[2] = molecular target: Stromelysin-1 (Homo sapiens, UniProt P08254); test: Activity against Matrix metalloprotease-3 (MMP-3).
Procedure, shortened: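 MMP-3 purified from human fibroblast culture medium, used at 0.3 U/mL. Substrate was radiolabeled proteoglycan entrapped in polyacrylamide particles (3.5 mg dry beads). IC50 values read from dose-dependent inhibition curves.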

[3] = molecular target: T1, Interstitial collagenase (Homo sapiens, UniProt P03956); test: Activity against Matrix metalloprotease-1 (MMP-1).
T1 sequence (P03956 whole entry): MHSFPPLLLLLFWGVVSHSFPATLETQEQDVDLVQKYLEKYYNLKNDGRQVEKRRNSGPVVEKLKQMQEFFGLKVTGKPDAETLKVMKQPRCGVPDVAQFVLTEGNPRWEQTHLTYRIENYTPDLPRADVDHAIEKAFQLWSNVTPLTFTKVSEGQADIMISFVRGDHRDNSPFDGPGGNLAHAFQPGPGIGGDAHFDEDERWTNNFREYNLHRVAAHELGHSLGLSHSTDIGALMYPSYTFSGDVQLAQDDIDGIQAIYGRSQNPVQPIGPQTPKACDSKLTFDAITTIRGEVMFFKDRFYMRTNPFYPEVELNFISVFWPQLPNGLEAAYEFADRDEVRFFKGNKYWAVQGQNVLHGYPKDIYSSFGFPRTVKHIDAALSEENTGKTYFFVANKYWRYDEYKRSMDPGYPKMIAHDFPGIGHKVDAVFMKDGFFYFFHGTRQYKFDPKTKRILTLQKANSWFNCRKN

[4] = molecular target: 72 kDa type IV collagenase (Homo sapiens, UniProt P08253); test: Activity against Matrix metalloprotease-2 (MMP-2).
[5] = molecular target: Matrix metalloproteinase-14 (Homo sapiens, UniProt P50281); test: Activity against deletion mutant of MT1-MMP lacking the transmembrane domain (deltaMT1)

Chain of Matrix metalloproteinase-9 (P14780 whole entry): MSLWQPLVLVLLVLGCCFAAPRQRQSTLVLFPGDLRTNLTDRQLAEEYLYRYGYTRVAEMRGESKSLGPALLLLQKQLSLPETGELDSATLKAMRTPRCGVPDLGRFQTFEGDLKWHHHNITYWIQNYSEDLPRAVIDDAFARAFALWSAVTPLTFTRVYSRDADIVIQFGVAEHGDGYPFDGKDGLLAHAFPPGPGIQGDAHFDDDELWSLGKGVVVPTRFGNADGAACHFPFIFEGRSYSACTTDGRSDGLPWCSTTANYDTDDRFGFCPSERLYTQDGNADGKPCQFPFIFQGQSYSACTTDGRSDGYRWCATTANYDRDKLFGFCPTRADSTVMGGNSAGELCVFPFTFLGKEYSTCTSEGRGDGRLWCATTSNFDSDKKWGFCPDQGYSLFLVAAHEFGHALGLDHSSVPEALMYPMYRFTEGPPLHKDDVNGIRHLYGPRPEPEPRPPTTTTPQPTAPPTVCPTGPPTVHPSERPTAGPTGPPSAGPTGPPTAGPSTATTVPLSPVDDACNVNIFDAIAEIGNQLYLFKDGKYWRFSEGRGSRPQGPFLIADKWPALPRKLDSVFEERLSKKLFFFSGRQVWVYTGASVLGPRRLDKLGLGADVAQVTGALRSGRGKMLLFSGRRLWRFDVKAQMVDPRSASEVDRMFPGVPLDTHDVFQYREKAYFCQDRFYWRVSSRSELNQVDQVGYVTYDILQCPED
Chain of 72 kDa type IV collagenase (P08253 whole entry, the tested form may be a part): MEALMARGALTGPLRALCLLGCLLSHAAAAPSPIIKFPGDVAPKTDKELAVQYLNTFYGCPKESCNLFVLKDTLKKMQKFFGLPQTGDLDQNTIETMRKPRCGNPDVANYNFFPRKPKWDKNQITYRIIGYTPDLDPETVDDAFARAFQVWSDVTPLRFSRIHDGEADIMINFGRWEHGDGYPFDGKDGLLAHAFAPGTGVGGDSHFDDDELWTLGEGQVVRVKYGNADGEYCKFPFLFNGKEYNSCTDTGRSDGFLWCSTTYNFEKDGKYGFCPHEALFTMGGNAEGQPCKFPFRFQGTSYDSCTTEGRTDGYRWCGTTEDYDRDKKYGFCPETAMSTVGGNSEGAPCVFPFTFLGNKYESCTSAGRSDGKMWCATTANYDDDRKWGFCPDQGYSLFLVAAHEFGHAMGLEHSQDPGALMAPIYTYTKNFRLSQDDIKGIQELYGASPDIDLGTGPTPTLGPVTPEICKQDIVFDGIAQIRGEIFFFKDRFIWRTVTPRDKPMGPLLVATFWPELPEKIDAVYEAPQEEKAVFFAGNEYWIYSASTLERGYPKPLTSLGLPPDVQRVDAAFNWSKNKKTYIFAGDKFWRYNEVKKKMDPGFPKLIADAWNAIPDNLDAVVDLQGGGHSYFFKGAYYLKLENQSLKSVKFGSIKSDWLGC
Chain of Stromelysin-1 (P08254 whole entry): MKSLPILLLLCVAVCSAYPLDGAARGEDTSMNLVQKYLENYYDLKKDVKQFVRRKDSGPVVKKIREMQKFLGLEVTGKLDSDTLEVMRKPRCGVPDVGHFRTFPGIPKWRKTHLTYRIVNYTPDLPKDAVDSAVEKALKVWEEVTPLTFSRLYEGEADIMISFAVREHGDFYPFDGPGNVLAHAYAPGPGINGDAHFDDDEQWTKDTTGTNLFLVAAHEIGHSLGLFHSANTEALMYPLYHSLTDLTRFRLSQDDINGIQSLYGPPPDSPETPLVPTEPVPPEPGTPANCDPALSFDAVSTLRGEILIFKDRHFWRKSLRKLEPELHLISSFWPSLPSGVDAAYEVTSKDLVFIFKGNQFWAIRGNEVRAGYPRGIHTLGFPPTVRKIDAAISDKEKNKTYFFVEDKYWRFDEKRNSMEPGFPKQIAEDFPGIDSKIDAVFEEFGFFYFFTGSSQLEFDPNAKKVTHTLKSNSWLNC

Row | IC50 [1] | IC50 [2] | IC50 [3] | IC50 [4] | IC50 [5] | SMILES
1 | 11 nM | 17 nM | 92 nM | 46.3 nM | 105 nM | CNC(=O)[C@@H](NC(=O)[C@H](CCc1ccccc1)CC(=O)NO)c1ccccc1
2 | 3.9 nM | 1.9 nM | 3 nM | 7.5 nM | 56 nM | CNC(=O)[C@@H](NC(=O)[C@H](CC(C)C)[C@H](C)C(=O)NO)c1ccccc1
3 | 0.9 nM |  | 2.9 nM |  | 13 nM | CNC(=O)[C@@H](NC(=O)[C@H](CC(C)C)[C@H](C)C(=O)NO)C1CCCCC1
4 | 2.8 nM |  | 93 nM |  | 2.5 nM | CNC(=O)[C@@H](NC(=O)[C@H](CCCc1ccccc1)CC(=O)NO)C(C)C
5 | 1.3 nM |  |  |  | 1.9 nM | CNC(=O)[C@@H](NC(=O)[C@H](CCCc1ccccc1)CC(=O)NO)C(C)(C)C
6 | 0.3 nM | 0.6 nM | 0.3 nM | 0.3 nM | 2.08 nM | CNC(=O)[C@H](Cc1cccc2c1CCCC2)NC(=O)[C@H](CC(C)C)[C@H](C)C(=O)NO
7 | 14 nM | 4.4 nM | 15 nM | 42.5 nM | 19.3 nM | CNC(=O)[C@@H](NC(=O)[C@@H](CC(=O)NO)CC(C)C)c1ccccc1
8 | 5 nM | 2.3 nM | 5.4 nM | 8.4 nM | 2.3 nM | CNC(=O)[C@@H](NC(=O)[C@@H](CC(=O)NO)CC(C)C)C1CCCCC1
9 | 3.3 nM | 9.6 nM | 89 nM | 3.2 nM | 8.5 nM | CNC(=O)[C@@H](NC(=O)[C@H](CCCc1ccccc1)CC(=O)NO)c1ccccc1
10 | 0.2 nM | 100 nM | 90 nM | 1.6 nM | 17.6 nM | CCCCCCCCC[C@H](CC(=O)NO)C(=O)N[C@H](C(=O)NC)c1ccccc1
11 | 45 nM | 61 nM | 3.5 nM |  | 72 nM | CNC(=O)[C@@H](NC(=O)[C@H](CC(C)C)[C@H](CN1CCOCC1)C(=O)NO)c1ccccc1
12 |  |  |  |  | 1.82 nM | CNC(=O)[C@@H](NC(=O)C(CC(C)C)C(O)C(=O)NO)C(C)(C)C (single isomer, unassigned)
13 | 0.2 nM |  |  |  | 3 nM | CNC(=O)[C@H](Cc1ccccc1)NC(=O)[C@H](CC(C)C)[C@H](CSc1cccs1)C(=O)NO [BATIMASTAT]
14 | 12 nM |  | 3 nM | 7.4 nM | 1.9 nM | CNC(=O)[C@@H](NC(=O)[C@@H](CC(=O)NO)CC(C)C)C(C)(C)C [RO-319790]

Row | SMILES | IC50 [1] | IC50 [2] | IC50 [3] | IC50 [4] | IC50 [5]
15 | CNC(=O)[C@H](Cc1c[nH]c2ccccc12)NC(=O)[C@@H](CC(=O)NO)CC(C)C [ILOMASTAT] |  | 1.9 nM |  |  | 13.4 nM
